Data as given in ChEMBL document CHEMBL1124926, “Structure-activity relationships of antifilarial antimycin analogues: a multivariate pattern recognition study” (J Med Chem, 1990).

Assays:
Brugia pahangi [1] = experiment: (§1) In vivo percent reduction of Brugia pahangi worm in gerbils; type: functional; parameters: concentration or dose not given beside the values
Method in brief: (§2)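 Animals were autopsied 35 days after the final dose, and worm recoveries were compared with those from untreated controls.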

[2] = Negative log transformed activity; type: ADME; parameters: unit not given here
Acanthocheilonema viteae = experiment: In vitro macrofilaricidal activity against Dipetalonema viteae was determined using the leakage of incorporated radiolabeled adenine method.; type: functional, organism-based
Method in brief: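 D. viteae adult females were labelled with radiolabelled adenine, then exposed for 120 h to concentrations descending from 10 μM in serum-free Eagle's minimal essential medium. Viability was scored as leakage of incorporated label into the medium, and the EC50 was the concentration releasing 50% of the adenine taken up.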

Brugia pahangi [3] = experiment: In vivo percent reduction of Brugia pahangi worm in gerbils; Some toxicity; type: functional; method in brief: as §2
Brugia pahangi [4] = experiment: as §1; type: functional; method in brief: as §2

Row | SMILES | Worm reduction (Brugia pahangi [1]) [%] | -Log activity [2] | EC50 (Acanthocheilonema viteae) [nM] | Worm reduction (Brugia pahangi [3]) [%] | Worm reduction (Brugia pahangi [4]) [%]
1 | CCCCCCCCCCCCNC(=O)c1cc([N+](=O)[O-])ccc1O | 0 | 1.41 | 39 | – | –
2 | CCCCCCCCCCCCCCNC(=O)c1cccc(NC(C)=O)c1O | – | -0.9 | 8000 | – | –
3 | CC(C)(C)c1ccc(NC(=O)c2cc([N+](=O)[O-])ccc2O)cc1 | 44 | 0.23 | 590 | – | –
4 | CCCCCCCCCCCCCCNC(=O)c1cc([N+](=O)[O-])ccc1O | – | 0.89 | 128 | – | –
5 | O=C(Nc1ccc(Oc2ccc(SC(F)(F)F)cc2)c(Cl)c1)c1cc([N+](=O)[O-])ccc1O | – | 1.55 | 28 | 85 | –
6 | O=C(Nc1ccc(C(=O)c2ccc(Cl)cc2)c(Cl)c1)c1cc([N+](=O)[O-])ccc1O | 14 | 1.13 | 74 | – | –
7 | CCCCCCCCNC(=O)c1cccc(NC=O)c1O | – | -0.41 | 2600 | – | –
8 | O=C(Nc1ccc(Sc2ccc(Cl)cc2)c(Cl)c1)c1cc([N+](=O)[O-])ccc1O | 70 | 1.36 | 44 | – | –
9 | CS(=O)(=O)c1cccc(C(=O)Nc2ccc(Oc3ccc(Cl)cc3)c(Cl)c2)c1O | 42 | 0.3 | 500 | – | –
10 | COc1ccc(Oc2ccc(NC(=O)c3cc([N+](=O)[O-])ccc3O)cc2Cl)cc1 | 61 | 0.77 | 170 | – | –
11 | CCCCCCNC(=O)c1cccc(NC=O)c1O | – | -1 | > 10000 | – | –
12 | O=C(Nc1ccc(Oc2ccc(Cl)cc2)c(Cl)c1)c1cc([N+](=O)[O-])ccc1O | 80.6 | 1.4 | 40 | – | –
13 | CSc1cccc(C(=O)Nc2ccc(Oc3ccc(Cl)cc3)c(Cl)c2)c1O | 52 | 0.42 | 380 | – | –
14 | CCCCCCCCCCCCCCCCNC(=O)c1cccc([N+](=O)[O-])c1O | – | -0.04 | 1100 | – | –
15 | O=C(Nc1ccc(Oc2cccc(C(F)(F)F)c2)cc1)c1cc([N+](=O)[O-])ccc1O | 80 | 1.03 | 94 | – | –
16 | O=C(Nc1ccc(Oc2cccc(C(F)(F)F)c2)c(Cl)c1)c1cc([N+](=O)[O-])ccc1O | 74 | 1.07 | 85 | – | –

Row | SMILES | Worm reduction (Brugia pahangi [1]) [%] | -Log activity [2] | EC50 (Acanthocheilonema viteae) [nM] | Worm reduction (Brugia pahangi [3]) [%] | Worm reduction (Brugia pahangi [4]) [%]
17 | CCCCCCCCCCCCCCNC(=O)c1cccc([N+](=O)[O-])c1O | – | 0.82 | 152 | – | –
18 | O=C(c1ccc(Cl)cc1)c1cc([N+](=O)[O-])ccc1O | 61 | 0.48 | 330 | – | –
19 | CSc1ccc(O)c(C(=O)Nc2ccc(Oc3ccc(Cl)cc3)c(Cl)c2)c1 | 58 | 0.32 | 480 | – | –
20 | CCCCCCCCCCCCCCNC(=O)c1cccc(NC=O)c1O | – | -0.85 | 7000 | – | 80
21 | O=C(Nc1ccc(Oc2ccc(Cl)cc2)c(Cl)c1)c1cccc([N+](=O)[O-])c1O | – | 0.82 | 150 | – | –
22 | C[S+]([O-])c1ccc(O)c(C(=O)Nc2ccc(Oc3ccc(Cl)cc3)c(Cl)c2)c1 (centres undefined) | 84 | -0.88 | 7500 | – | –
23 | O=C(Nc1ccc(Nc2ccc(Cl)cc2)c(Cl)c1)c1cc([N+](=O)[O-])ccc1O | 48 | 0.43 | 370 | – | –
24 | O=C(Nc1ccc(Oc2ccc([N+](=O)[O-])cc2Cl)cc1)c1cc([N+](=O)[O-])ccc1O | 70 | 0.92 | 120 | – | –
25 | O=CNc1cccc(C(=O)Nc2ccc(Oc3ccc(Cl)cc3)c(Cl)c2)c1O | – | -0.38 | 2400 | – | –
26 | O=C(Nc1ccc(C(O)c2ccccc2)cc1)c1cc([N+](=O)[O-])ccc1O (centres undefined) | 39 | -1 | > 10000 | – | –
27 | N#Cc1ccc(O)c(C(=O)Nc2ccc(Oc3ccc(Cl)cc3)c(Cl)c2)c1 | 17 | 1.84 | 14.5 | – | –
28 | O=C(Nc1ccc(Oc2ccccc2)cc1)c1cc([N+](=O)[O-])ccc1O | 89 | 0.1 | 800 | – | –
29 | CS(=O)(=O)c1ccc(O)c(C(=O)Nc2ccc(Oc3ccc(Cl)cc3)c(Cl)c2)c1 | 28 | 0 | 1000 | – | –
30 | CCCCCCCCCCCCCCNC(=O)c1cc(Cl)cc([N+](=O)[O-])c1O | – | 1.36 | 43.5 | – | –
31 | O=C(Nc1ccc(Oc2ccc(C(F)(F)F)cc2)cc1)c1cc([N+](=O)[O-])ccc1O | 72 | 1.02 | 95 | – | –
